Measurements from ChEMBL document CHEMBL3994633, “Exploration of phenylpropanoic acids as agonists of the free fatty acid receptor 4 (FFA4): Identification of an orally efficacious FFA4 agonist” (Bioorg Med Chem Lett, 2017).

Columns and labels:
[1] = biological target: T1, Free fatty acid receptor 4 (Homo sapiens, UniProt Q5NUL3); test: Agonist activity at human FFA4 receptor expressed in human U2OS cells co-expressing Galpha16 assessed as calcium mobilization by Fluo-4 dye based FLIPR assay; assay type: functional, cell-based
T1 sequence (Q5NUL3 whole entry): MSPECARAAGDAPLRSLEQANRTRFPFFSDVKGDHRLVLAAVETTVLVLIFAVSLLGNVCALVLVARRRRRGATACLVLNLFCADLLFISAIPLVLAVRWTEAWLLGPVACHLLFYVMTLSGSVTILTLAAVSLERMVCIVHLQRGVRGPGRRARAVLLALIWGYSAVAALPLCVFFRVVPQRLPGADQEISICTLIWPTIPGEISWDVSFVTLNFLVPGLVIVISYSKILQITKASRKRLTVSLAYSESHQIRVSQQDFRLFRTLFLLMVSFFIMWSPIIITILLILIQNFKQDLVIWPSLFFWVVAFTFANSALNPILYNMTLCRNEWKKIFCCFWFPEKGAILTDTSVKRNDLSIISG
Summary of the method: (§1)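 U2OS cells transiently expressing human FFA1 or FFA4. Agonism measured from a ten-point dose-response curve with FLIPR readout, giving EC50 (nM) and efficacy (% max response). Values are means of three experiments.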

[2] = biological target: T2, Free fatty acid receptor 1 (Homo sapiens, UniProt O14842); test: Agonist activity at human FFA1 receptor expressed in human U2OS cells co-expressing Galpha16 assessed as calcium mobilization by Fluo-4 dye based FLIPR assay; assay type: functional, cell-based; summary of the method: as §1
T2 sequence (O14842 whole entry): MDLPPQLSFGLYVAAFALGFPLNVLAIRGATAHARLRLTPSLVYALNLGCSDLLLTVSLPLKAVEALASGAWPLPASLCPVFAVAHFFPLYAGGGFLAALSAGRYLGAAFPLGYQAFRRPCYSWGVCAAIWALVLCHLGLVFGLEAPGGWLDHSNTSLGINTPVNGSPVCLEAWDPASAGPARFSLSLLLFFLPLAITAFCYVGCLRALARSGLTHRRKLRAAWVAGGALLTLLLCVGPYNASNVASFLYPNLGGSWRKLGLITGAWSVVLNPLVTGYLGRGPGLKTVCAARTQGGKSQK

[3] = biological target: T3, Free fatty acid receptor 4 (Homo sapiens) (UniProt Q5NUL3); test: Agonist activity at human FFA4 receptor expressed in human U2OS cells co-expressing Galpha16 assessed as calcium mobilization by Fluo-4 dye based FLIPR assay relative to GSK137647A; assay type: functional, cell-based; summary of the method: as §1
T3 sequence (whole entry): T1 sequence (Q5NUL3 whole entry)

[4] = biological target: T2, Free fatty acid receptor 1; test: Agonist activity at human FFA1 receptor expressed in human U2OS cells co-expressing Galpha16 assessed as calcium mobilization by Fluo-4 dye based FLIPR assay relative to GSK137647A; assay type: functional, cell-based; summary of the method: as §1
[5] = Clearance in C57BL/6J mouse at 3 mg/kg, iv; assay type: ADME, organism-based; conditions: in vivo
Summary of the method: (§2)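 C57BL/6J mice (n = 2) dosed intravenously at 3 or 4.2 mg/kg. Clearance (mL/min/kg) and AUC (hr*ng/mL) derived from plasma concentrations.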

[6] = AUC in C57BL/6J mouse at 3 mg/kg, iv; assay type: ADME, organism-based; conditions: in vivo; summary of the method: as §2
[7] = Cmax in C57BL/6J mouse at 10 mg/kg, po; assay type: ADME, organism-based; design: dose 10 mg/kg, route oral; conditions: in vivo
Summary of the method: (§3)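 C57BL/6J mice (n = 2), single oral dose of 10 mg/kg given as a suspension in 0.5% HMPC: 0.1% Tween. Plasma Cmax and AUC (hr*ng/mL) measured; %F calculated against the IV leg.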

[8] = AUC in C57BL/6J mouse at 10 mg/kg, po; assay type: ADME, organism-based; conditions: in vivo; summary of the method: as §3
[9] = Oral bioavailability in C57BL/6J mouse at 10 mg/kg; assay type: ADME, organism-based; conditions: in vivo; summary of the method: as §3
[10] = Tmax in C57BL/6J mouse at 10 mg/kg, po; assay type: ADME, organism-based; conditions: in vivo
[11] = Volume of distribution at steady state in C57BL/6J mouse at 3 mg/kg, iv or 10 mg/kg, po; assay type: ADME, organism-based; conditions: in vivo, read-out: Vdss
[12] = Protein binding in human plasma; assay type: ADME, cell-free; conditions: read-out: PPB
Homo sapiens [13] = species on record: Homo sapiens; test: Selectivity ratio of EC50 for human FFA4 receptor expressed in human U2OS cells co-expressing Galpha16 to EC50 for human FFA1 receptor expressed in human U2OS cells co-expressing Galpha16; assay type: cell-based
Homo sapiens [14] = species on record: Homo sapiens; test: Selectivity ratio of EC50 for human FFA1 receptor expressed in human U2OS cells co-expressing Galpha16 to EC50 for human FFA4 receptor expressed in human U2OS cells co-expressing Galpha16; assay type: cell-based

Row | SMILES | EC50 [1] [nM] | EC50 ([2]; read-out: EC50) [nM] | %max [3] [%] | %max [4] [%] | also measured
1 | Cc1cc(CCC(=O)O)cc(C)c1OCc1ccccc1SC(F)(F)F | 660 | 21800 | 102 | 115 | –
2 | Cc1cc(OCc2ccccc2SC(F)(F)F)ccc1CCC(=O)O | 722 | 1540 | 90 | 108 | –
3 | Cc1ccc(Cl)c(COc2ccc(CCC(=O)O)cc2C)c1 | 188 | 18100 | 115 | 243 | clearance [5]: 18 mL/min/kg; AUC [6]: 2860 ng·h/mL; Cmax [7]: 3030 ng/mL; AUC [8]: 4400 ng·h/mL; bioavailability [9]: 46%; Tmax [10]: 15 to 30 min; Vd [11]: < 2 L/kg; fraction unbound [12]: < 0.01
4 | Cc1cc(CCC(=O)O)ccc1OCc1ccccc1Br | 236 | > 30000 | 116 | – | –
5 | Cc1ccc(Br)c(COc2ccc(CCC(=O)O)cc2C)c1 | 53 | > 30000 | 118 | – | –
6 | Cc1cc(CCC(=O)O)ccc1OCc1ccccc1OC(C)C | 271 | > 30000 | 118 | – | –
7 | Cc1cccc(COc2ccc(CCC(=O)O)cc2C)c1 | 275 | > 30000 | 100 | – | clearance [5]: 12 mL/min/kg; AUC [6]: 4100 ng·h/mL; Cmax [7]: 3080 ng/mL; AUC [8]: 5350 ng·h/mL; bioavailability [9]: 39%; Tmax [10]: 15 to 30 min; Vd [11]: < 2 L/kg; fraction unbound [12]: < 0.01
8 | Cc1cc(CCC(=O)O)ccc1OCc1cccc(Oc2ccccc2)c1 | 556 | 3840 | 95 | 90 | –
9 | O=C(O)CCc1ccc(OCc2ccccc2SC(F)(F)F)c2ccccc12 | 2290 | > 30000 | 105 | – | –
10 | CC(C)Cc1cc(CCC(=O)O)ccc1OCc1ccccc1SC(F)(F)F | 9660 | > 30000 | 161 | – | –
11 | Cc1cc(C)cc(COc2ccc(CCC(=O)O)cc2C)c1 | 60 | 3780 | 66 | 97 | clearance [5]: 35 mL/min/kg; AUC [6]: 1420 ng·h/mL; Cmax [7]: 2630 ng/mL; AUC [8]: 2600 ng·h/mL; bioavailability [9]: 55%; Tmax [10]: 15 to 30 min; Vd [11]: < 2 L/kg; fraction unbound [12]: < 0.01
12 | O=C(O)COc1ccc(OCc2ccccc2SC(F)(F)F)cc1 | 9980 | > 30000 | 85 | – | –
13 | Cc1cc(CCC(=O)O)ccc1OCc1ccccc1C(F)(F)F | 531 | 8600 | 103 | 95 | –
14 | O=C(O)CCc1ccc(OCc2ccccc2SC(F)(F)F)c(CO)c1 | 5910 | > 30000 | 53 | – | –
15 | CC(CC(=O)O)c1ccc(OCc2ccccc2SC(F)(F)F)cc1 (centres undefined) | 11400 | 13100 | – | 109 | –
16 | Cc1cc(COc2ccc(CCC(=O)O)cc2C)cc(Oc2ccccc2)c1 | 40 | 1630 | 97 | 85 | –
17 | Cc1cc(CCC(=O)O)ccc1OCc1cc(C(F)(F)F)ccc1O | 10000 | – | 78 | – | –
18 | Cc1ccc(OC(C)C)c(COc2ccc(CCC(=O)O)cc2C)c1 | 172 | 19600 | 106 | 154 | –
19 | Cc1cc(CCC(=O)O)ccc1OCc1cccc(C(F)(F)F)c1 | 898 | > 30000 | 117 | – | –
20 | O=C(O)CCc1ccc(OCc2ccccc2SC(F)(F)F)c(Cl)c1 | 108 | > 10000 | 80 | – | EC50 ([2]; read-out: pEC50 (converted)): > 31600 nM
21 | Cc1cc(CCC(=O)O)ccc1OCc1cccc(Cl)c1 | 362 | 10300 | 104 | 60 | –
22 | O=C(O)CCc1ccc(OCc2cccc(Oc3ccccc3)c2)cc1 | 968 | – | 85 | 106 | Ratio EC50 (Homo sapiens [13]): 17
23 | Cc1cc(CCC(=O)O)ccc1OCc1ccccc1Cl | 972 | 11600 | 130 | 80 | –
24 | O=C(O)CC(O)c1ccc(OCc2ccccc2SC(F)(F)F)cc1 (centres undefined) | > 30000 | – | – | – | –
25 | Cc1cc(COc2ccc(CCC(=O)O)cc2C)cc(OC(C)C)c1 | 60 | > 30000 | 112 | – | clearance [5]: 43 mL/min/kg; AUC [6]: 1170 ng·h/mL; Cmax [7]: 687 ng/mL; AUC [8]: 767 ng·h/mL; bioavailability [9]: 20%; Tmax [10]: 15 to 30 min; Vd [11]: < 2 L/kg; fraction unbound [12]: < 0.01
26 | COc1cc(CCC(=O)O)ccc1OCc1ccccc1SC(F)(F)F | 1990 | > 30000 | 110 | – | –
27 | O=C(O)CCc1ccc(OCc2ccccc2SC(F)(F)F)cc1 | 681 | 1420 | 105 | 74 to 77 | Ratio EC50 (Homo sapiens [14]): 2
28 | Cc1cc(CCC(=O)O)ccc1OCc1ccccc1SC(F)(F)F | 201 | 8510 | 108 | 81 | –
29 | Cc1cc(CCC(=O)O)ccc1OCc1ccccc1 | 750 | > 30000 | 83 | – | –
30 | Cc1c(CCC(=O)O)ccc(OCc2ccccc2SC(F)(F)F)c1C | 304 | > 30000 | 77 | – | –
